Assay results from ChEMBL document CHEMBL3603733, “Synthesis and biological evaluation of (3',5'-dichloro-2,6-dihydroxy-biphenyl-4-yl)-aryl/alkyl-methanone selective CB2 inverse agonist” (Bioorg Med Chem, 2015).
Active and inactive are the calls of the source. No cut-off for these calls is given here.

Tests used:
Cannabinoid receptor 1 [1] = biological target: T1, Cannabinoid receptor 1 (Homo sapiens, UniProt P21554); assay: Inverse agonist activity at CB1 receptor (unknown origin) expressed in HEK cells assessed as increase in cAMP production measured at 50 mins by ACTOne dye-based fluorescence assay in presence of forskolin and Ro 20-1724; format: functional, cell-based, HEK293
T1 sequence (P21554 whole entry): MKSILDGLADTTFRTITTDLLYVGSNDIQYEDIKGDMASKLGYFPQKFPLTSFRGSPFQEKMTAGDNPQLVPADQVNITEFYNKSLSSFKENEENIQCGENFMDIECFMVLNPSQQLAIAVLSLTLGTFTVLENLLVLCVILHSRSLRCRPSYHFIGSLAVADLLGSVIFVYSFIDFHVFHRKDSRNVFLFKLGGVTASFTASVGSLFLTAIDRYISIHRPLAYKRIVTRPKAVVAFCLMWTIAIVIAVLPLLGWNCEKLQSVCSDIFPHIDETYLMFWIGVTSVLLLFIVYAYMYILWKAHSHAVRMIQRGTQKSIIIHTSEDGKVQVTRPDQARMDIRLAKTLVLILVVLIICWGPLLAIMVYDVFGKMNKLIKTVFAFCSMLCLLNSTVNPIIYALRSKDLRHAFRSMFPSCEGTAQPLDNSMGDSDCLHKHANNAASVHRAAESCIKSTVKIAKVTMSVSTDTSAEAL
Outline: (§1)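 HEK-CNG+CB1 or HEK-CNG+CB2 cells, plus parental HEK-CNG, were plated at 50,000 cells/well in DMEM with 10% FBS the day before. Membrane potential dye was loaded for 1 h in the dark at room temperature. Ligands were added at 5x10⁻⁶ to 5x10⁻¹⁰ final, with 25 µM Ro 20-1724 and 800 nM forskolin, in DPBS with 2.5% DMSO. Fluorescence (Ex 540, Em 590 nm) was read at 50 min. At least six biological replicates were run, with non-linear fitting.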

Cannabinoid receptor 2 [2] = biological target: T2, Cannabinoid receptor 2 (Homo sapiens, UniProt P34972); assay: Inverse agonist activity at CB2 receptor (unknown origin) expressed in HEK cells assessed as increase in cAMP production at 5 x 10^-6 to 5 x 10^-10 M measured at 50 mins by ACTOne dye-based fluorescence assay in presence of forskolin and Ro 20-1724 relative to control; format: functional, cell-based; details: HEK293; outline: as §1
T2 sequence (P34972 whole entry): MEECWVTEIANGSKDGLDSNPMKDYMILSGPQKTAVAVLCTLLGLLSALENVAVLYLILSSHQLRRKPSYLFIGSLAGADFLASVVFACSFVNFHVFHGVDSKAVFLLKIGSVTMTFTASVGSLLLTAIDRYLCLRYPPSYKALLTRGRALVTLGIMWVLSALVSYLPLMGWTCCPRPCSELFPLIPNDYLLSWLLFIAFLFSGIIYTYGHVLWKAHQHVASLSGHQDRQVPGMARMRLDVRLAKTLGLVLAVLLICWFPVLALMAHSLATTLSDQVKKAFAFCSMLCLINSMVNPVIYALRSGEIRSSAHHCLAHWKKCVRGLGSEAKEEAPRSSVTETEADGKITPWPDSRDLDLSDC

Cannabinoid receptor 1 [3] = biological target: T1, Cannabinoid receptor 1; assay: Displacement of [3H]-CP55940 from CB1 receptor (unknown origin) expressed in HEK-CNG cell membranes after 90 mins by liquid scintillation counting analysis
Cannabinoid receptor 2 [4] = biological target: T2, Cannabinoid receptor 2; assay: Displacement of [3H]-CP55940 from CB2 receptor (unknown origin) expressed in HEK-CNG cell membranes after 90 mins by liquid scintillation counting analysis
Cannabinoid receptor 2 [5] = biological target: T2, Cannabinoid receptor 2; assay: Inverse agonist activity at CB2 receptor (unknown origin) expressed in HEK cells assessed as increase in cAMP production measured at 50 mins by ACTOne dye-based fluorescence assay in presence of forskolin and Ro 20-1724; format: functional, cell-based, HEK293
Outline: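 HEK-CNG+CB1 or HEK-CNG+CB2 cells, plus parental HEK-CNG, were plated at 50,000 cells/well in DMEM with 10% FBS the day before. Membrane potential dye was loaded for 1 h in the dark at room temperature. At least six biological replicates were run, with non-linear fitting.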

Cannabinoid receptor 1 [6] = biological target: T1, Cannabinoid receptor 1; assay: Inverse agonist activity at CB1 receptor (unknown origin) expressed in HEK cells assessed as increase in cAMP production at 5 x 10^-6 to 5 x 10^-10 M measured at 50 mins by ACTOne dye-based fluorescence assay in presence of forskolin and Ro 20-1724 relative to control; format: functional, cell-based; details: HEK293; outline: as §1
Homo sapiens = species: Homo sapiens; assay: Selectivity ratio of Ki for CB1 receptor (unknown origin) to Ki for CB2 receptor (unknown origin)
Cannabinoid receptor 2 [7] = biological target: T2, Cannabinoid receptor 2; assay: Non-competitive antagonist activity at CB2 receptor (unknown origin) expressed in HEK cells incubated in dark condition for 30 mins prior to CP55940 addition measured at 50 mins by Schild plot analysis; format: cell-based; details: HEK293
Outline: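 HEK-CNG+CB2 cells were loaded with membrane potential dye. After 30 min, antagonist in DPBS with 2.5% DMSO was added and incubated 30 more min in the dark at room temperature. CP 55,940 was then added with 25 µM Ro 20-1724 and 800 nM forskolin (final). Fluorescence was read at 50 min.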

SMILES: CC(C)(C)c1ccc(C(=O)c2cc(O)c(-c3cc(Cl)cc(Cl)c3)c(O)c2)cc1
- EC50 (Cannabinoid receptor 1 [1]; hek293): Not Active
- Efficacy (Cannabinoid receptor 2 [2]): 275%
- Ki (Cannabinoid receptor 1 [3]): 2.53 µM
- Ki (Cannabinoid receptor 2 [4]): 3.17 µM
- EC50 (Cannabinoid receptor 2 [5]; read-out: EC50): 3.97 µM

SMILES: O=C(c1cc(O)c(-c2cc(Cl)cc(Cl)c2)c(O)c1)C1CCCCC1
- Efficacy (Cannabinoid receptor 1 [6]): inactive
- EC50 (Cannabinoid receptor 1 [1]; read-out: EC50): > 5 µM
- Efficacy (Cannabinoid receptor 2 [2]): inactive
- Ki (Cannabinoid receptor 1 [3]): 0.299 µM
- Ki (Cannabinoid receptor 2 [4]): 1.59 µM
- Ratio Ki (Homo sapiens): 0.19
- EC50 (Cannabinoid receptor 2 [5]; read-out: EC50): 2.54 µM

SMILES: O=C(c1ccc(O)cc1)c1cc(O)c(-c2cc(Cl)cc(Cl)c2)c(O)c1
- Efficacy (Cannabinoid receptor 1 [6]): inactive
- EC50 (Cannabinoid receptor 1 [1]; hek293): Not Active
- Efficacy (Cannabinoid receptor 2 [2]): 75.6%
- Ki (Cannabinoid receptor 1 [3]): > 10 µM
- Ki (Cannabinoid receptor 2 [4]): > 10 µM
- EC50 (Cannabinoid receptor 2 [5]; read-out: EC50): > 5 µM

SMILES: Cc1cc(C)cc(C(=O)c2cc(O)c(-c3cc(Cl)cc(Cl)c3)c(O)c2)c1
- Efficacy (Cannabinoid receptor 1 [6]): inactive
- EC50 (Cannabinoid receptor 1 [1]; hek293): Not Active
- Efficacy (Cannabinoid receptor 2 [2]): inactive
- Ki (Cannabinoid receptor 1 [3]): > 10 µM
- Ki (Cannabinoid receptor 2 [4]): > 10 µM
- EC50 (Cannabinoid receptor 2 [5]; hek293): Not Active

SMILES: COc1cc(C(=O)c2ccc(Cl)cc2)cc(O)c1-c1cc(Cl)cc(Cl)c1
- Efficacy (Cannabinoid receptor 1 [6]): 71.3%
- EC50 (Cannabinoid receptor 1 [1]; read-out: EC50): 2.88 µM
- Efficacy (Cannabinoid receptor 2 [2]): 97.5%
- Ki (Cannabinoid receptor 1 [3]): > 10 µM
- Ki (Cannabinoid receptor 2 [4]): > 10 µM
- EC50 (Cannabinoid receptor 2 [5]; read-out: EC50): > 5 µM

SMILES: CCCCCCC(=O)c1cc(O)c(-c2cc(Cl)cc(Cl)c2)c(O)c1
- EC50 (Cannabinoid receptor 1 [1]; hek293): Not Active
- Ki (Cannabinoid receptor 1 [3]): > 10 µM
- Ki (Cannabinoid receptor 2 [4]): > 10 µM
- EC50 (Cannabinoid receptor 2 [5]; hek293): Not Active

SMILES: CCCCc1ccc(C(=O)c2cc(O)c(-c3cc(Cl)cc(Cl)c3)c(OC)c2)cc1
- EC50 (Cannabinoid receptor 1 [1]; hek293): Not Active
- Efficacy (Cannabinoid receptor 2 [2]): 108%
- Ki (Cannabinoid receptor 1 [3]): > 10 µM
- Ki (Cannabinoid receptor 2 [4]): > 10 µM
- EC50 (Cannabinoid receptor 2 [5]; read-out: EC50): > 5 µM

SMILES: CCc1cccc(C(=O)c2cc(O)c(-c3cc(Cl)cc(Cl)c3)c(O)c2)c1
- Efficacy (Cannabinoid receptor 1 [6]): inactive
- EC50 (Cannabinoid receptor 1 [1]; hek293): Not Active
- Efficacy (Cannabinoid receptor 2 [2]): 184%
- Ki (Cannabinoid receptor 1 [3]): > 10 µM
- Ki (Cannabinoid receptor 2 [4]): 1.72 µM
- Ratio Ki (Homo sapiens): > 5.82
- EC50 (Cannabinoid receptor 2 [5]; read-out: EC50): > 5 µM

SMILES: CCCCc1ccc(C(=O)c2cc(O)c(-c3cc(Cl)cc(Cl)c3)c(O)c2)cc1
- Efficacy (Cannabinoid receptor 1 [6]): inactive
- EC50 (Cannabinoid receptor 1 [1]; hek293): Not Active
- Efficacy (Cannabinoid receptor 2 [2]): 176%
- Ki (Cannabinoid receptor 1 [3]): > 10 µM
- inhibition (Cannabinoid receptor 2 [7]): Active
- Ki (Cannabinoid receptor 2 [4]): 0.464 µM
- Ratio Ki (Homo sapiens): > 21.5
- EC50 (Cannabinoid receptor 2 [5]; read-out: EC50): 0.254 µM

SMILES: Cc1cccc(C(=O)c2cc(O)c(-c3cc(Cl)cc(Cl)c3)c(O)c2)c1
- EC50 (Cannabinoid receptor 1 [1]; hek293): Not Active
- Ki (Cannabinoid receptor 1 [3]): > 10 µM
- Ki (Cannabinoid receptor 2 [4]): 2.62 µM
- EC50 (Cannabinoid receptor 2 [5]; hek293): Not Active

SMILES: CCCCc1ccc(C(=O)c2cc(OC)c(-c3cc(Cl)cc(Cl)c3)c(OC)c2)cc1
- Efficacy (Cannabinoid receptor 1 [6]): inactive
- EC50 (Cannabinoid receptor 1 [1]; hek293): Not Active
- Efficacy (Cannabinoid receptor 2 [2]): inactive
- Ki (Cannabinoid receptor 1 [3]): > 10 µM
- Ki (Cannabinoid receptor 2 [4]): > 10 µM
- EC50 (Cannabinoid receptor 2 [5]; hek293): Not Active

SMILES: O=C(c1ccc(Cl)cc1)c1cc(O)c(-c2cc(Cl)cc(Cl)c2)c(O)c1
- Efficacy (Cannabinoid receptor 1 [6]): 169%
- EC50 (Cannabinoid receptor 1 [1]; read-out: EC50): 3.28 µM
- Efficacy (Cannabinoid receptor 2 [2]): 119%
- Ki (Cannabinoid receptor 1 [3]): 4.65 µM
- Ki (Cannabinoid receptor 2 [4]): 0.121 µM
- Ratio Ki (Homo sapiens): 38.5
- EC50 (Cannabinoid receptor 2 [5]; read-out: EC50): 0.0897 µM

SMILES: COc1cc(C(=O)c2ccc(Cl)cc2)cc(OC)c1-c1cc(Cl)cc(Cl)c1
- EC50 (Cannabinoid receptor 1 [1]; hek293): Not Active
- Ki (Cannabinoid receptor 1 [3]): > 10 µM
- Ki (Cannabinoid receptor 2 [4]): > 10 µM
- EC50 (Cannabinoid receptor 2 [5]; hek293): Not Active

SMILES: CCCc1ccc(C(=O)c2cc(O)c(-c3cc(Cl)cc(Cl)c3)c(O)c2)cc1
- EC50 (Cannabinoid receptor 1 [1]; hek293): Not Active
- Efficacy (Cannabinoid receptor 2 [2]): 50%
- Ki (Cannabinoid receptor 1 [3]): > 10 µM
- Ki (Cannabinoid receptor 2 [4]): 0.0599 µM
- EC50 (Cannabinoid receptor 2 [5]; read-out: EC50): 0.0288 µM

SMILES: Cc1ccc(Cn2nc(C(=O)NC3C4(C)CCC(C4)C3(C)C)cc2-c2ccc(Cl)c(C)c2)cc1 (configuration not stated) [SR-144528]
- Efficacy (Cannabinoid receptor 1 [6]): inactive
- EC50 (Cannabinoid receptor 1 [1]; hek293): Not Active
- Efficacy (Cannabinoid receptor 2 [2]): 80.8%

SMILES: O=C(c1cccc(C(F)(F)F)c1)c1cc(O)c(-c2cc(Cl)cc(Cl)c2)c(O)c1
- EC50 (Cannabinoid receptor 1 [1]; hek293): Not Active
- Ki (Cannabinoid receptor 1 [3]): 4.13 µM
- Ki (Cannabinoid receptor 2 [4]): > 10 µM
- EC50 (Cannabinoid receptor 2 [5]; hek293): Not Active

SMILES: CC(C)c1ccc(C(=O)c2cc(O)c(-c3cc(Cl)cc(Cl)c3)c(O)c2)cc1
- EC50 (Cannabinoid receptor 1 [1]; hek293): Not Active
- Efficacy (Cannabinoid receptor 2 [2]): 56%
- Ki (Cannabinoid receptor 1 [3]): 3.33 µM
- Ki (Cannabinoid receptor 2 [4]): 0.161 µM
- EC50 (Cannabinoid receptor 2 [5]; read-out: EC50): 0.182 µM

SMILES: CCc1ccc(C(=O)c2cc(O)c(-c3cc(Cl)cc(Cl)c3)c(O)c2)cc1
- EC50 (Cannabinoid receptor 1 [1]; hek293): Not Active
- Efficacy (Cannabinoid receptor 2 [2]): 52.2%
- Ki (Cannabinoid receptor 1 [3]): 1.14 µM
- inhibition (Cannabinoid receptor 2 [7]): Active
- Ki (Cannabinoid receptor 2 [4]): 0.0376 µM
- EC50 (Cannabinoid receptor 2 [5]; read-out: EC50): 0.0295 µM

SMILES: COc1cc(C(=O)c2ccc(C)cc2)cc(O)c1-c1cc(Cl)cc(Cl)c1
- EC50 (Cannabinoid receptor 1 [1]; hek293): Not Active
- Efficacy (Cannabinoid receptor 2 [2]): 129%
- Ki (Cannabinoid receptor 1 [3]): > 10 µM
- Ki (Cannabinoid receptor 2 [4]): > 10 µM
- EC50 (Cannabinoid receptor 2 [5]; read-out: EC50): > 5 µM

SMILES: O=C(c1ccccc1)c1cc(O)c(-c2cc(Cl)cc(Cl)c2)c(O)c1
- Efficacy (Cannabinoid receptor 1 [6]): inactive
- EC50 (Cannabinoid receptor 1 [1]; hek293): Not Active
- Efficacy (Cannabinoid receptor 2 [2]): 54.8%
- inhibition (Cannabinoid receptor 2 [7]): Active
- Ratio Ki (Homo sapiens): 39.4

SMILES: O=C(c1ccc(C(F)(F)F)cc1)c1cc(O)c(-c2cc(Cl)cc(Cl)c2)c(O)c1
- Efficacy (Cannabinoid receptor 1 [6]): 37%
- EC50 (Cannabinoid receptor 1 [1]; read-out: EC50): > 5 µM
- Efficacy (Cannabinoid receptor 2 [2]): 49.7%
- Ki (Cannabinoid receptor 1 [3]): > 10 µM
- Ki (Cannabinoid receptor 2 [4]): > 10 µM
- EC50 (Cannabinoid receptor 2 [5]; read-out: EC50): > 5 µM

SMILES: COc1cc(C(=O)c2ccc(C)cc2)cc(OC)c1-c1cc(Cl)cc(Cl)c1
- Efficacy (Cannabinoid receptor 1 [6]): inactive
- EC50 (Cannabinoid receptor 1 [1]; hek293): Not Active
- Efficacy (Cannabinoid receptor 2 [2]): inactive
- Ki (Cannabinoid receptor 1 [3]): > 10 µM
- Ki (Cannabinoid receptor 2 [4]): > 10 µM
- EC50 (Cannabinoid receptor 2 [5]; hek293): Not Active

SMILES: Cc1ccc(C(=O)c2cc(O)c(-c3cc(Cl)cc(Cl)c3)c(O)c2)cc1
- Efficacy (Cannabinoid receptor 1 [6]): inactive
- EC50 (Cannabinoid receptor 1 [1]; hek293): Not Active
- Efficacy (Cannabinoid receptor 2 [2]): 230%
- Ki (Cannabinoid receptor 1 [3]): 9.43 µM
- Ki (Cannabinoid receptor 2 [4]): 0.258 µM
- Ratio Ki (Homo sapiens): 36.6
- EC50 (Cannabinoid receptor 2 [5]; read-out: EC50): 0.118 µM
